Measurements as given in BindingDB's records for doi:10.1021/jm960245f (University of Maryland, 1996).

Columns and labels:
[1] = biological target: T1, Steroid 17-alpha-hydroxylase/17,20 lyase (Homo sapiens, UniProt P05093); experiment: Inhibition of human testicular 17-alpha-hydroxylase
T1 sequence (P05093 whole entry): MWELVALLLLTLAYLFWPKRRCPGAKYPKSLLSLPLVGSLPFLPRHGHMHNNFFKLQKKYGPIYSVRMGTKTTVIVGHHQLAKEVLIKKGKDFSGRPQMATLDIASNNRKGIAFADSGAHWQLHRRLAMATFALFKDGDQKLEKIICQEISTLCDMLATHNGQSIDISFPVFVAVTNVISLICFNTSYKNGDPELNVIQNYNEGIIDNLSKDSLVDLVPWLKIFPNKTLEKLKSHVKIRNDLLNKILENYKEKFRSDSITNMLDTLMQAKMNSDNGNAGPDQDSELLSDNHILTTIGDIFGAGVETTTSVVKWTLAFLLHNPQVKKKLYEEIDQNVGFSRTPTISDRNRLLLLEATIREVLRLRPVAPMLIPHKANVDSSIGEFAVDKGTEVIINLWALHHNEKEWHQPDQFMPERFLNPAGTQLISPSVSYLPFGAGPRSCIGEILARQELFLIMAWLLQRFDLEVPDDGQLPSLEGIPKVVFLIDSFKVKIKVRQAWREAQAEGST
Procedure, shortened: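 Human testicular microsomes (ca. 90 μg protein; from orchidectomy patients, stored at –70 °C, diluted in 0.1 M phosphate buffer) incubated with [7-3H]pregnenolone (400 nM) plus NADPH-generating system in phosphate buffer pH 7.4 under oxygen, 5 min, 34 °C, at four to five inhibitor concentrations. Reverse-phase HPLC with radioactivity counting; activity = conversion to 17α-hydroxypregnenolone plus DHEA. IC50 by nonlinear regression; duplicates, repeated at least once.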

[2] = biological target: T1, Steroid 17-alpha-hydroxylase/17,20 lyase; experiment: Inhibition of human testicular steroid 17-alpha-hydroxylase
Procedure, shortened: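 Human testicular microsomes (orchidectomy tissue from untreated prostatic cancer patients, ca. 90 μg protein) incubated with [7-³H]pregnenolone (400 nM) plus NADPH-generating system in pH 7.4 phosphate buffer under oxygen, 5 min, 34 °C, with four to five inhibitor concentrations. Reverse-phase HPLC with radioactivity counting; activity = conversion to 17α-hydroxypregnenolone plus DHEA. Duplicates, repeated at least once; IC50 by nonlinear regression.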

IC50 [1] | IC50 [2] | SMILES
5.98 µM |  | C[C@@H](CN=O)[C@H]1CC[C@H]2[C@@H]3CCC4=CC(=O)CC[C@]4(C)[C@H]3CC[C@]12C
9.98 µM |  | CC(N=N)[C@H]1CC[C@H]2[C@@H]3CC=C4C[C@@H](O)CC[C@]4(C)[C@H]3CC[C@]12C (stereo partly drawn)
 | 0.53 µM | CC(N=O)C1CCC2C3CC=C4C[C@@H](O)CC[C@]4(C)C3CC[C@]12C (stereo partly drawn) [1-((3S,10R,13S)-3-Hydroxy-10,13-dimethyl-2,3,4,7,8,9,10,11,12,13,14,15,16,17-tetradecahydro-1H-cyclopenta[a]phenanthren-17-yl)-ethanone oxime]
